Reference: ChEMBL document CHEMBL1132476, “Design and synthesis of novel alpha(1)(a) adrenoceptor-selective antagonists. 1. Structure-activity relationship in dihydropyrimidinones” (J Med Chem, 1999)

Assays:
[1] = species on record: Rattus norvegicus; test: Dose required to produce 50% inhibition of phenylephrine induced diastolic blood pressure in rat.; assay type: functional, Artery
[2] = species on record: Canis familiaris; test: Potency to inhibi phenylephrine stimulated diastolic blood pressure in dog.; assay type: functional, Canis lupus familiaris, Artery
How it was run: (§1)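 Male mongrel dogs (9–14 kg), pentobarbital-anesthetized (35 mg/kg iv plus 4–5 mg/kg/h infusion), ventilated, with femoral catheters. Control iv bolus phenylephrine dose–response curves for intraurethral and diastolic pressure, repeated after successive iv antagonist doses (30, 100, 300). Kb by Arunlakshana–Schild analysis.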

[3] = species on record: Rattus norvegicus; test: (§2) Duration of action in rat; assay type: functional
How it was run: (§3)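 Anesthetized (urethane) male Sprague-Dawley rats (300–400 g), kept at 37 °C rectal temperature. Anterior prostate attached to a force transducer at 2 g resting tension. Pretreatment: atropine and propranolol (1 mg/kg each). Contractions were evoked by agonist (phenylephrine 10 μg/kg or (R)-A-61603 30 ng/kg), given 5 min after antagonist and then every 30 min for up to 4 h.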

[4] = species on record: Rattus norvegicus; test: Antagonistic activity against norepinephrine induced contractions in rat aorta.; assay type: functional
[5] = species on record: Canis familiaris; test: Potency to inhibit phenylephrine stimulated intraurethral pressure in dog.; assay type: functional, Canis lupus familiaris, Urethra; how it was run: as §1
[6] = species on record: Rattus norvegicus; test: Dose required to produce 50% inhibition of phenylephrine induced contractile response in situ rat prostate.; assay type: functional, Prostate gland
How it was run: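 Male Sprague-Dawley rats (300–400 g), urethane-anesthetized, held at 37 °C rectal, pretreated with atropine and propranolol (1 mg/kg each). Anterior prostate on a force transducer at 2 g resting tension; phenylephrine challenge 10 μg/kg. For AD50, rising noncumulative antagonist doses were given every 20 min, with agonist 5 min after each. For duration, agonist was given 5 min after antagonist, then every 30 min for up to 4 h.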

[7] = species on record: Rattus norvegicus; test: Antagonistic activity against norepinephrine induced contractions in rat vas deferens.; assay type: functional
[8] = target: T1, Adrenergic receptor alpha-1 (Rattus norvegicus, UniProt P15823+P23944+P43140); test: In vitro binding affinity against Alpha-1A adrenergic receptor in isolated prostate tissue of rat; assay type: tissue-based, Prostate gland
T1 sequence (P15823 whole entry): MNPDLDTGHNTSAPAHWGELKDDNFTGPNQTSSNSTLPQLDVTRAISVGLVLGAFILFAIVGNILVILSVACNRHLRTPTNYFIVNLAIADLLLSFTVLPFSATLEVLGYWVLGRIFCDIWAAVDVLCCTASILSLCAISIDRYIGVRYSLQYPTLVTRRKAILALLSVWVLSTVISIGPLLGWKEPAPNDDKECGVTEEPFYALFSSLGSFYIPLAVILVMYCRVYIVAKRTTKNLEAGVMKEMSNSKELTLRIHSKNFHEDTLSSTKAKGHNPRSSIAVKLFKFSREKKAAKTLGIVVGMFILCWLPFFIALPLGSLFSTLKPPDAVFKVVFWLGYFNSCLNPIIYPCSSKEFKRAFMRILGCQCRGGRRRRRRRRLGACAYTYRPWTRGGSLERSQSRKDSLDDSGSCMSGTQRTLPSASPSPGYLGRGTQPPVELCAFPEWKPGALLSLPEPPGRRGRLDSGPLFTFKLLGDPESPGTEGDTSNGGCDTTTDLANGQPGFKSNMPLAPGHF
T1 sequence (P23944 whole entry): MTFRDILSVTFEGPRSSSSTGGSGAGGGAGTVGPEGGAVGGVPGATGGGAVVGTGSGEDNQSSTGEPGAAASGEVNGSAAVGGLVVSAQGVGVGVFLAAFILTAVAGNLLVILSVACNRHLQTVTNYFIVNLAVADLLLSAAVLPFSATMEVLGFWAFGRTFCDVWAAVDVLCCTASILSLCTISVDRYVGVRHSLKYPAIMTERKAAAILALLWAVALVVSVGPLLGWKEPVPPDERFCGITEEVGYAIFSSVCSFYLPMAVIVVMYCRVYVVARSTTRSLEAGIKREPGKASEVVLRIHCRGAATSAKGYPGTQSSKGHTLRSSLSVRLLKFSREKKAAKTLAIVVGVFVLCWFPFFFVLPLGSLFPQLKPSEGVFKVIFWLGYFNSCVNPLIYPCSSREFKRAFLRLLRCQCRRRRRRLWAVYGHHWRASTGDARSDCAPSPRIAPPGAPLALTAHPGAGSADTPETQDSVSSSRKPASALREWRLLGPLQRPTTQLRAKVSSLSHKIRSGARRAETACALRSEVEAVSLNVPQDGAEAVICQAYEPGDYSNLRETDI
T1 sequence (P43140 whole entry): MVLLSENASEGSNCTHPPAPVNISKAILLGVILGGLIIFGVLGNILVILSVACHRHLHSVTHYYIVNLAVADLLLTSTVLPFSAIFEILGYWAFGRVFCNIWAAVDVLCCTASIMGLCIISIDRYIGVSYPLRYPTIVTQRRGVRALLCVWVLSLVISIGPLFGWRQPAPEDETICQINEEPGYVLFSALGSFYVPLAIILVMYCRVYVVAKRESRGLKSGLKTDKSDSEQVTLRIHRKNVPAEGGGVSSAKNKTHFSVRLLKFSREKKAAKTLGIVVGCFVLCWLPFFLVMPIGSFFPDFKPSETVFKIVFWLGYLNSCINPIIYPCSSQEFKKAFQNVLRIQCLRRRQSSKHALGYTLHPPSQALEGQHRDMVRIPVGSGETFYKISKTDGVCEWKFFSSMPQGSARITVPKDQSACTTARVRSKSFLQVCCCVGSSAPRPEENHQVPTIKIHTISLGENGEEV

[9] = species on record: Rattus norvegicus; test: as §2; assay type: ADME, organism-based; conditions: in vivo; how it was run: as §3
[10] = species on record: Canis familiaris; test: Potency to inhibit phenylephrine stimulated diastolic blood pressure in dog.; assay type: functional, Canis lupus familiaris, Artery; how it was run: as §1
[11] = species on record: Canis familiaris; test: Antagonism against phenylephrine induced contractions in isolated prostate tissue of dog; assay type: functional, Canis lupus familiaris, Prostate gland
How it was run: (§4)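 Isolated prostate strips (rat or dog) contracted with phenylephrine as agonist. Antagonist potency is expressed as Kb, derived from the shift in the agonist response by a previously published method.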

[12] = species on record: Homo sapiens; test: Antagonism against phenylephrine induced contractions in isolated prostate tissue of human; assay type: functional; conditions: Prostate gland
[13] = species on record: Rattus norvegicus; test: Antagonism against phenylephrine induced contractions in isolated prostate tissue of rat; assay type: functional, Prostate gland; how it was run: as §4
[14] = target: Adrenergic receptor alpha-1 (Rattus norvegicus) (UniProt P15823+P23944+P43140); test: Antagonistic activity against Alpha-1 adrenergic receptor in rat prostate tissue using A61603 as agonist; assay type: functional, tissue-based; conditions: Prostate gland

Row | Structure (SMILES) | AD50 [1] [mg/kg] | Kb [2] [µg/kg] | Duration of action [3] [h] | Kb [4] [nM] | Kb [5] [µg/kg] | AD50 [6] [mg/kg] | Kb [7] [nM] | Ki [8] [nM] | Duration of action [9] [h] | Kb [10] [µg/kg] | Kb [11] [nM] | Kb [12] [nM] | Kb [13] [nM] | Kb [14] [nM]
1 | COc1cc2nc(N3CCN(C(=O)C4CCCO4)CC3)nc(N)c2cc1OC (stereo not drawn) [TERAZOSIN] | 0.065 | 15.7 | >4 | 19 | 16.4 | 0.052 | – | – | – | – | – | – | – | –
2 | CCC1=C(C(N)=O)C(c2ccc(F)c(F)c2)N(C(=O)NCCCN2CCC(C(=O)OC)(c3ccccc3)CC2)C(=O)N1 (stereo not drawn) | >3 | – | – | > 1000 | 4.2 | 0.02 | 2.5 | 0.27 | > 4 | 187 | 3.7 | 0.39 | 1 | 0.3
